Source: ChEMBL document CHEMBL2396633, “Effects of cytoprotective antioxidants on lymphocytes from representative mitochondrial neurodegenerative diseases” (Bioorg Med Chem, 2013)
Calls of active or inactive are those of the source. The rule behind the calls is not given here.

Legend:
Homo sapiens [1] = species on record: Homo sapiens; assay: Cytoprotective activity against diethyl maleate-induced oxidative stress in Leigh's syndrome patient GM13740 cells assessed as cell viability at 0.5 uM preincubated for 15 hrs prior to diethyl maleate-challenge measured after 6 hrs by hemocytometer-based assay; type: functional
Summary of the method: (§1)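 Cells seeded at 5 × 10⁵ cells/mL, preincubated with 0.5 or 2.5 µM compound at 37 °C, 5% CO₂, then given 5 mM diethyl maleate for 6 h. Viable cells counted by trypan blue exclusion on a hemocytometer. Viability expressed as % of untreated control. Three independent experiments in triplicate, mean ± S.E.M.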

[2] = Inhibition of NADH-ubiquinone oxidoreductase in bovine heart mitochondria after 5 mins by spectrophotometric analysis; parameters: species or system Bos taurus
Summary of the method: (§2)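 Bovine heart submitochondrial particles, 12 µg, incubated 5 min at 39 °C with compound in 50 mM phosphate pH 7.4, 0.25 M sucrose, 1 mM MgCl₂, 2 mM KCN, plus antimycin A. Reaction started with 50 µM NADH and 50 µM coenzyme Q₁; NADH loss read at 340 nm. K_I derived. Mean of three experiments in triplicate.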

[3] = Effect on total ATP level in Leber's optic atrophy disease patient GM10744 cells at 10 uM after 48 hrs by bioluminescence assay relative to control; type: functional, Homo sapiens
Summary of the method: (§3)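 Lymphocytes were adapted to glucose-free RPMI with 25 mM galactose for at least one week. Cells at 2 × 10⁵ cells/mL were given compound at final 5, 10 or 25 µM for 48 h at 37 °C, 5% CO₂. Total intracellular ATP was measured by luciferase bioluminescence kit and expressed as % of untreated control.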

Bos taurus [4] = species on record: Bos taurus; assay: Inhibition of NADH oxidase activity of bovine heart mitochondrial […] at 10 uM after 5 mins by spectrophotometric analysis relative to control; values are per cent of control
GM15850 [5] = assay: Effect on total ATP level in Friedreich's ataxia disease patient GM15850 cells after 48 hrs by bioluminescence assay; type: functional; settings: Homo sapiens; summary of the method: as §3
[6] = Effect on total ATP level in CoQ10-deficient human GM17932 cells at 25 uM after 48 hrs by bioluminescence assay relative to control; type: functional; summary of the method: as §3
Homo sapiens [7] = species on record: Homo sapiens; assay: Cytoprotective activity against diethyl maleate-induced oxidative stress in Leigh's syndrome patient GM13740 cells assessed as cell viability at 2.5 uM preincubated for 15 hrs prior to diethyl maleate-challenge measured after 6 hrs by hemocytometer-based assay; type: functional; summary of the method: as §1
Homo sapiens [8] = species on record: Homo sapiens; assay: Cytoprotective activity against diethyl maleate-induced oxidative stress in Alzheimer's disease patient AG06849 cells assessed as cell viability at 2.5 uM preincubated for 15 hrs prior to diethyl maleate-challenge measured after 6 hrs by hemocytometer-based assay; type: functional; summary of the method: as §1
Homo sapiens [9] = species on record: Homo sapiens; assay: Antioxidant activity in Alzheimer's disease patient AG06849 cells assessed as suppression of diethyl maleate-induced ROS generation at 0.025 to 2.5 uM preincubated for 18 hrs prior to diethyl maleate-challenge measured after 1 hr by FACS flow cytometric analysis in presence of DCFH-DA; type: functional
Summary of the method: (§4)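 Lymphocytes (Coriell, RPMI with 15% FBS) or CCRF-CEM cells (RPMI with 10% FBS), 2.5 × 10⁵ cells/mL, exposed to compounds for 18 h at 37 °C, then 5 mM diethyl maleate for 1 h. Cells washed in PBS, loaded with 10 µM DCFH-DA in PBS/10 mM glucose for 25 min at 37 °C in the dark. DCF read by flow cytometry (488 nm excitation, 530 nm emission). Mean ± S.E.M., three experiments in duplicate.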

[10] = Effect on total ATP level in CoQ10-deficient human GM17932 cells at 10 uM after 48 hrs by bioluminescence assay relative to control; type: functional; summary of the method: as §3
Homo sapiens [11] = species on record: Homo sapiens; assay: Cytoprotective activity against diethyl maleate-induced oxidative stress in Parkinson's disease patient GM15010 cells assessed as cell viability at 0.5 uM preincubated for 15 hrs prior to diethyl maleate-challenge measured after 6 hrs by hemocytometer-based assay; type: functional; summary of the method: as §1
Homo sapiens [12] = species on record: Homo sapiens; assay: Cytoprotective activity against diethyl maleate-induced oxidative stress in Leber's optic atrophy disease patient GM10744 cells assessed as cell viability at 0.5 uM preincubated for 15 hrs prior to diethyl maleate-challenge measured after 6 hrs by hemocytometer-based assay; type: functional; summary of the method: as §1
GM15850 [13] = assay: Cytoprotective activity against diethyl maleate-induced oxidative stress in Friedreich's ataxia disease patient GM15850 cells assessed as cell viability at 2.5 uM preincubated for 15 hrs prior to diethyl maleate-challenge measured after 6 hrs by hemocytometer-based assay; type: functional; settings: Homo sapiens; summary of the method: as §1
[14] = Effect on total ATP level in Leber's optic atrophy disease patient GM10744 cells at 5 uM after 48 hrs by bioluminescence assay relative to control; type: functional, Homo sapiens; summary of the method: as §3
Homo sapiens [15] = species on record: Homo sapiens; assay: Effect on total ATP level in Leber's optic atrophy disease patient GM10744 cells after 48 hrs by bioluminescence assay; type: functional; summary of the method: as §3
GM15850 [16] = assay: Effect on total ATP level in Friedreich's ataxia disease patient GM15850 cells at 5 uM after 48 hrs by bioluminescence assay relative to control; type: functional, Homo sapiens; summary of the method: as §3
CCRF-CEM [17] = assay: Cytoprotective activity against diethyl maleate-induced oxidative stress in human CCRF-CEM cells assessed as cell viability at 2.5 uM preincubated for 15 hrs prior to diethyl maleate-challenge measured after 6 hrs by hemocytometer-based assay; type: functional; summary of the method: as §1
Bos taurus [18] = species on record: Bos taurus; assay: Inhibition of NADH oxidase activity of bovine heart mitochondrial […] at 5 uM after 5 mins by spectrophotometric analysis relative to control; values are per cent of control
CCRF-CEM [19] = assay: Antioxidant activity in human CCRF-CEM cells assessed as suppression of diethyl maleate-induced ROS generation preincubated for 18 hrs prior to diethyl maleate-challenge measured after 1 hr by FACS flow cytometric analysis in presence of DCFH-DA; type: functional, cell-based; summary of the method: as §4
[20] = Effect on total ATP level in CoQ10-deficient human GM17932 cells at 5 uM after 48 hrs by bioluminescence assay relative to control; type: functional; summary of the method: as §3
GM15850 [21] = assay: Cytoprotective activity against diethyl maleate-induced oxidative stress in Friedreich's ataxia disease patient GM15850 cells assessed as cell viability at 0.5 uM preincubated for 15 hrs prior to diethyl maleate-challenge measured after 6 hrs by hemocytometer-based assay; type: functional; settings: Homo sapiens; summary of the method: as §1
GM15850 [22] = assay: Effect on total ATP level in Friedreich's ataxia disease patient GM15850 cells at 25 uM after 48 hrs by bioluminescence assay relative to control; type: functional, Homo sapiens; summary of the method: as §3
Homo sapiens [23] = species on record: Homo sapiens; assay: Cytoprotective activity against diethyl maleate-induced oxidative stress in Alzheimer's disease patient AG06849 cells assessed as cell viability at 0.5 uM preincubated for 15 hrs prior to diethyl maleate-challenge measured after 6 hrs by hemocytometer-based assay; type: functional; summary of the method: as §1
Homo sapiens [24] = species on record: Homo sapiens; assay: Cytoprotective activity against diethyl maleate-induced oxidative stress in Leber's optic atrophy disease patient GM10744 cells assessed as cell viability at 2.5 uM preincubated for 15 hrs prior to diethyl maleate-challenge measured after 6 hrs by hemocytometer-based assay; type: functional; summary of the method: as §1
Homo sapiens [25] = species on record: Homo sapiens; assay: Antioxidant activity in Leber's optic atrophy disease patient GM10744 cells assessed as suppression of diethyl maleate-induced ROS generation at 0.025 to 2.5 uM preincubated for 18 hrs prior to diethyl maleate-challenge measured after 1 hr by FACS flow cytometric analysis in presence of DCFH-DA; type: functional; summary of the method: as §4
[26] = Effect on total ATP level in Leber's optic atrophy disease patient GM10744 cells at 25 uM after 48 hrs by bioluminescence assay relative to control; type: functional, Homo sapiens; summary of the method: as §3
CCRF-CEM [27] = assay: Cytoprotective activity against diethyl maleate-induced oxidative stress in human CCRF-CEM cells assessed as cell viability at 0.5 uM preincubated for 15 hrs prior to diethyl maleate-challenge measured after 6 hrs by hemocytometer-based assay; type: functional; summary of the method: as §1
Homo sapiens [28] = species on record: Homo sapiens; assay: Effect on total ATP level in CoQ10-deficient human GM17932 cells after 48 hrs by bioluminescence assay; type: functional; summary of the method: as §3
GM15850 [29] = assay: Effect on total ATP level in Friedreich's ataxia disease patient GM15850 cells at 10 uM after 48 hrs by bioluminescence assay relative to control; type: functional, Homo sapiens; summary of the method: as §3
Homo sapiens [30] = species on record: Homo sapiens; assay: Cytoprotective activity against diethyl maleate-induced oxidative stress in Parkinson's disease patient GM15010 cells assessed as cell viability at 2.5 uM preincubated for 15 hrs prior to diethyl maleate-challenge measured after 6 hrs by hemocytometer-based assay; type: functional; summary of the method: as §1
CCRF-CEM [31] = assay: Antioxidant activity in human CCRF-CEM cells assessed as suppression of diethyl maleate-induced ROS generation at 0.025 to 2.5 uM preincubated for 18 hrs prior to diethyl maleate-challenge measured after 1 hr by FACS flow cytometric analysis in presence of DCFH-DA; type: functional, cell-based; summary of the method: as §4
Bos taurus [32] = species on record: Bos taurus; assay: Inhibition of NADH-ubiquinone oxidoreductase in bovine heart mitochondria after 5 mins by spectrophotometric analysis relative to control; summary of the method: as §2
Bos taurus [33] = species on record: Bos taurus; assay: Inhibition of NADH oxidase activity of bovine heart mitochondrial […] at 1 uM after 5 mins by spectrophotometric analysis relative to control; values are per cent of control

With COC1=C(OC)C(=O)C(CCCCCCCCCCO)=C(C)C1=O [IDEBENONE] the Activity (Homo sapiens [1]) was “inactive”, the IC50 [2] was 6 µM and the Ki [2] was 4 µM. For the same compound, the Activity [3] was 29.9%, the residual activity (Bos taurus [4]) was 13.2% and the Activity (GM15850 [5]) was “Dose-dependent effect”. For the same compound, the Activity [6] was 1.6%, the Activity (Homo sapiens [7]) was “Active” and the Activity (Homo sapiens [8]) was “Active”. The Activity (Homo sapiens [9]) was “Active”, the Activity [10] was 45.7% and the Activity (Homo sapiens [11]) was “inactive”. For the same compound, the Activity (Homo sapiens [12]) was “inactive”, the Activity (GM15850 [13]) was “Active” and the Activity [14] was 55.7%. For the same compound, the Activity (Homo sapiens [15]) was “Dose-dependent effect”, the Activity (GM15850 [16]) was 73% and the Activity (CCRF-CEM [17]) was “Active”. The residual activity (Bos taurus [18]) was 19.3%, the Activity (CCRF-CEM [19]) was “Dose-dependent effect” and the Activity [20] was 79.8%. For the same compound, the Activity (GM15850 [21]) was “inactive”, the Activity (GM15850 [22]) was 2.6% and the Activity (Homo sapiens [23]) was “inactive”. For the same compound, the Activity (Homo sapiens [24]) was “Active”, the Activity (Homo sapiens [25]) was “Active” and the Activity [26] was 3%. For the same compound, the Activity (CCRF-CEM [27]) was “inactive”, the Activity (Homo sapiens [28]) was “Dose-dependent effect” and the Activity (GM15850 [29]) was 45.6%. For the same compound, the Activity (Homo sapiens [30]) was “Active”, the Activity (CCRF-CEM [31]) was “Active” and the Imax (Bos taurus [32]) was 84%. It also gave a residual activity (Bos taurus [33]) of 57.4%.
